Calls of active or inactive are those of the source. No cut-off for these calls is given here.
Columns and labels:
[1] = Cytotoxicity against human Hs578T cells assessed as decrease in live cells at 1 ug/ml for 24 to 48 hrs by flow cytometry; assay type: functional; conditions: Hs-578T
In short: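 Hs578T seeded at 2.5×10^4 cells/ml, exposed to 1 μg/ml or DMSO for 24 and 48 h. Cells trypsinized and resuspended in HEPES-buffered saline with 15 mM glucose. Stained 15 min at 37°C with 1 μM ethidium homodimer and 0.1 μM calcein-AM. Green (calcein) and red (ethidium homodimer) signals read by flow cytometry. Mean ± SEM, 6 experiments.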

Liver microsome [2] = assay: Induction of mitochondrial function disruption in Wistar Han rat liver mitochondria energized with succinate assessed as State-4 level per mg of protein measured at 0.333 ug/mg of protein (reference value: 33.5 +/- 7.5 nmol/mg protein/min); assay type: functional
Liver microsome [3] = assay: Induction of mitochondrial function disruption in Wistar Han rat liver mitochondria energized with succinate assessed as State-3 level per mg of protein measured at 0.333 ug/mg of protein (reference value: 130.8 +/- 24.1 nmol/mg protein/min); assay type: functional
Liver microsome [4] = assay: Induction of mitochondrial function disruption in Wistar Han rat liver mitochondria energized with succinate assessed as adenosine diphosphate/O ratio measured at 0.067 ug/mg of protein (reference value: 2.3 +/- 0.2 no_unit); assay type: functional
[5] = Induction of mitochondrial function disruption in Wistar Han rat liver mitochondria energized with succinate assessed as adenosine diphosphate/O ratio measured at 0.667 ug/mg of protein (reference value: 2.3 +/- 0.2 no_unit); assay type: functional
Liver microsome [6] = assay: Induction of mitochondrial function disruption in Wistar Han rat liver mitochondria energized with succinate assessed as respiratory control ratio measured at 0.067 ug/mg of protein (reference value: 4.1 +/- 0.5 no_unit); assay type: functional
[7] = Induction of apoptosis in human Hs578T cells assessed as distribution of mitochondrial polarization and morphology at 0.25 ug/ml after 6 hrs by confocal microscopy; assay type: functional, cell-based; conditions: Hs-578T
In short: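 Cells were seeded on glass coverslips and left to attach for 24 h. They were then exposed to vehicle or 0.25 μg/ml compound for 6 h. For the last 30 min they were loaded with 100 nM TMRM in saline buffer with 15 mM glucose, and the probe was kept present during imaging. Mitochondrial polarization and morphology were imaged by fluorescence microscopy, and the TMRM fluorescence standard deviation was quantified. Four independent preparations, mean ± SEM.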

[8] = Cytotoxicity against human MCF12A cells at 0.125 to 2 ug/ml after 1 to 5 days by sulforhodamine B assay; assay type: cell-based; conditions: mcf-12a
In short: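 Non-tumor cells seeded at 2×10^4 cells/ml and treated 24 h after seeding, in high-glucose DMEM with pyruvate, 10% FBS and penicillin-streptomycin, 37°C, 5% CO2. Compound exposure 0.125–2 μg/ml for 1, 3 and 5 days, with vehicle controls. Cells fixed and stained with sulforhodamine B for total cell mass. Data given as % of untreated control at each time point; five independent experiments.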

Hs-578T [9] = assay: Induction of apoptosis in human Hs578T cells assessed as increase in cyclophilin D protein at 1 ug/ml after 24 hrs by Western blot analysis; assay type: functional, cell-based
In short: (§1)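 About 1.0×10^6 attached and floating HS578T cells, treated 24 h at 1 μg/ml, were lysed in HEPES/sucrose buffer with DTT, PMSF and protease inhibitors. Extracts were stored at -80°C, then p53 and cyclophilin D were semi-quantified by Western blot. Six experiments, mean ± SEM.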

[10] = Cell cycle arrest against human Hs578T cells assessed as increase in cells at G0/G1 phase at 0.5 ug/ml after 24 to 48 hrs by propidium iodide staining based flow cytometry; assay type: functional; conditions: Hs-578T
In short: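 Log-phase Hs578T cells exposed 24 and 48 h to 0.5 μg/ml. Adherent plus floating cells fixed in cold 70% ethanol, kept overnight at -20°C, washed into PBS-T (132 mM NaCl, 4 mM KCl, 1.2 mM NaH2PO4, 0.1% Tween). Treated with 20 μg/ml RNase for 45 min at 37°C, then propidium iodide for 30 min at 37°C. Phase percentages read by flow cytometry. Mean ± SEM, 5 experiments.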

Liver microsome [11] = assay: Induction of mitochondrial function disruption in Wistar Han rat liver mitochondria energized with succinate assessed as State-4 level per mg of protein measured at 1.333 ug/mg of protein (reference value: 33.5 +/- 7.5 nmol/mg protein/min); assay type: functional
Liver microsome [12] = assay: Induction of mitochondrial function disruption in Wistar Han rat liver mitochondria energized with succinate assessed as respiratory control ratio measured at 0.667 ug/mg of protein (reference value: 4.1 +/- 0.5 no_unit); assay type: functional
Liver microsome [13] = assay: Induction of mitochondrial function disruption in Wistar Han rat liver mitochondria energized with succinate assessed as respiratory control ratio measured at 0.333 ug/mg of protein (reference value: 4.1 +/- 0.5 no_unit); assay type: functional
Liver microsome [14] = assay: Induction of mitochondrial function disruption in Wistar Han rat liver mitochondria energized with succinate assessed as State-4 level per mg of protein measured at 0.067 ug/mg of protein (reference value: 33.5 +/- 7.5 nmol/mg protein/min); assay type: functional
Liver microsome [15] = assay: Induction of mitochondrial function disruption in Wistar Han rat liver mitochondria energized with succinate assessed as State-3 level per mg of protein measured at 0.133 ug/mg of protein (reference value: 130.8 +/- 24.1 nmol/mg protein/min); assay type: functional
Hs-578T [16] = assay: Effect on Bcl2 protein level in human Hs578T cells at 1 ug/ml after 24 hrs by Western blot analysis; assay type: functional, cell-based
Liver microsome [17] = assay: Induction of mitochondrial function disruption in Wistar Han rat liver mitochondria energized with succinate assessed as adenosine diphosphate/O ratio measured at 0.133 ug/mg of protein (reference value: 2.3 +/- 0.2 no_unit); assay type: functional
Liver microsome [18] = assay: Induction of mitochondrial function disruption in Wistar Han rat liver mitochondria energized with succinate assessed as State-3 level per mg of protein measured at 0.067 ug/mg of protein (reference value: 130.8 +/- 24.1 nmol/mg protein/min); assay type: functional
Liver microsome [19] = assay: Induction of mitochondrial function disruption in Wistar Han rat liver mitochondria energized with succinate assessed as State-3 level per mg of protein measured at 0.667 ug/mg of protein (reference value: 130.8 +/- 24.1 nmol/mg protein/min); assay type: functional
Hs-578T [20] = assay: Induction of apoptosis in human Hs578T cells assessed as increase in p53 protein at 1 ug/ml after 24 hrs by Western blot analysis; assay type: functional, cell-based; in short: as §1
Liver microsome [21] = assay: Induction of mitochondrial function disruption in Wistar Han rat liver mitochondria energized with succinate assessed as adenosine diphosphate/O ratio measured at 1.333 ug/mg of protein (reference value: 2.3 +/- 0.2 no_unit); assay type: functional
Hs-578T [22] = assay: Induction of apoptosis in human Hs578T cells assessed as increase in caspase 9 like activity at 1 ug/ml after 24 hrs; assay type: functional, cell-based
In short: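 HS578T cells were treated 24 h at 1 μg/ml. Attached and floating cells were lysed in HEPES pH 7.4/CHAPS/DTT buffer. Extract protein was incubated 2 h at 37°C with […] Ac-DEVD-pNA (caspase-3) or Ac-LEHD-pNA (caspase-9). Released p-nitroanilide was read at endpoint against a pNA calibration. Six experiments, mean ± SEM.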

SMILES | inhibition at 1 µg/mL [1] [%] | Activity (Liver microsome [2]) [nmol/min] | Activity (Liver microsome [3]) [nmol/min] | Ratio (Liver microsome [4]) | Ratio [5] | Ratio (Liver microsome [6]) | Activity [7] | Activity (Hs-578T [9]) | Activity [10] | Activity (Liver microsome [11]) [nmol/min] | Ratio (Liver microsome [12]) | Ratio (Liver microsome [13]) | Activity (Liver microsome [14]) [nmol/min] | Activity (Liver microsome [15]) [nmol/min] | Activity (Hs-578T [16]) | Ratio (Liver microsome [17]) | Activity (Liver microsome [18]) [nmol/min] | Activity (Liver microsome [19]) [nmol/min] | Activity (Hs-578T [20]) | Ratio (Liver microsome [21]) | further results
C=C(C)[C@@H]1CC[C@]2(COC(=O)C[n+]3ccc(N(C)C)cc3)CC[C@]3(C)[C@H](CC[C@@H]4[C@@]5(C)CC[C@H](OC(=O)C[n+]6ccc(N(C)C)cc6)C(C)(C)[C@@H]5CC[C@]43C)[C@@H]12.[Cl-].[Cl-] | 10 | 34.8 | 136 | 2.4 | 2.2 | 4.1 | Active | Active | Active | 34.8 | 4.4 | 4.4 | 24.5 | 130 | inactive | 2.4 | 132 | 141 | Active | 2.3 | Activity [8]: Toxic
C=C(C)[C@@H]1CC[C@]2(COC(=O)CC[n+]3ccc(N(C)C)cc3)CC[C@]3(C)[C@H](CC[C@@H]4[C@@]5(C)CC[C@H](OC(=O)CC[n+]6ccc(N(C)C)cc6)C(C)(C)[C@@H]5CC[C@]43C)[C@@H]12.[Cl-].[Cl-] | – | 29.1 | 121 | 1.8 | 1.6 | 4.3 | – | Active | Active | 25.7 | 4.6 | 4.1 | 29.4 | 111 | inactive | 1.7 | 127 | 116 | Active | 1.8 | Activity (Hs-578T [22]): Active; Activity [8]: Toxic
C=C(C)[C@@H]1CC[C@]2(COC(=O)C[N+](C)(C)C(C)C)CC[C@]3(C)[C@H](CC[C@@H]4[C@@]5(C)CC[C@H](OC(=O)C[N+](C)(C)C(C)C)C(C)(C)[C@@H]5CC[C@]43C)[C@@H]12.[Cl-].[Cl-] | 10 | 27.2 | 121 | 3 | 2.6 | 4 | Active | Active | Active | 28.7 | 4.3 | 4.2 | 27.5 | 121 | inactive | 3.1 | 117 | 116 | Active | 2.9 | Activity (Hs-578T [22]): Active; Activity [8]: Non-toxic
C=C(C)[C@@H]1CC[C@]2(COC(=O)C(CC)[n+]3ccc(N(C)C)cc3)CC[C@]3(C)[C@H](CC[C@@H]4[C@@]5(C)CC[C@H](OC(=O)C(CC)[n+]6ccc(N(C)C)cc6)C(C)(C)[C@@H]5CC[C@]43C)[C@@H]12 (some centres undefined) | 10 | 23.2 | 132 | 1.6 | 1.6 | 3 | Active | Active | Active | 21.5 | 3.1 | 3.2 | 24.1 | 131 | inactive | 1.6 | 130 | 125 | Active | 1.6 | Activity (Hs-578T [22]): Active
